Experiment [1] concerns Pseudomonas aeruginosa. Description: Antimicrobial activity against Pseudomonas aeruginosa PAO1 harboring pV2GY3 with blaVIM-2 and aac(6)'-32 by E-test. The format is functional. The gist of the method:
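Plasmid DNA from clinical strain GY3 was electroporated into PAO1. Transformants were selected on Luria-Bertani agar with 8 μg imipenem/ml and checked with MBL Etest strips and PCR for the MBL gene. MICs for the transformant were determined by Etest.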

The subject of experiment [2] is Pseudomonas aeruginosa. Description: Antimicrobial activity against Pseudomonas aeruginosa PAO1 by E-test. Type of experiment: functional.
The subject of experiment [3] is Pseudomonas aeruginosa. Briefly: Antimicrobial activity against Pseudomonas aeruginosa GY3 producing blaVIM-2 by E-test. Type of experiment: functional.
Experiment [4] relates to Escherichia coli. Briefly: Antimicrobial activity against Escherichia coli XL1-Blue harboring pGTAAC-32 with cloned aac(6)'-32 by E-test.
Experiment [5] relates to Escherichia coli. Briefly: Antimicrobial activity against Escherichia coli XL1-Blue by E-test. Type of experiment: functional.
The test system of experiment [6] is Pseudomonas aeruginosa. Description: Antimicrobial activity against carbapenem-susceptible Pseudomonas aeruginosa clinical isolate assessed as resistant isolates. The format is functional.
Experiment [7] deals with Pseudomonas aeruginosa. Briefly: Antimicrobial activity against carbapenem-resistant Pseudomonas aeruginosa clinical isolate assessed as resistant isolates. The format is functional.
Experiment [8] has as its system Pseudomonas aeruginosa. Description: Antimicrobial activity against carbapenem-resistant Pseudomonas aeruginosa clinical isolate. Type of experiment: functional.
The test system of experiment [9] is Pseudomonas aeruginosa. Briefly: Antimicrobial activity against carbapenem-resistant Pseudomonas aeruginosa clinical isolate.

The values that follow come from ChEMBL document CHEMBL1151445, “Molecular epidemiology and mechanisms of carbapenem resistance in Pseudomonas aeruginosa isolates from Spanish hospitals” (2007).

Values after ≈ are worked out from the molar mass of the structure shown. Some results are limits rather than exact numbers.

In the case of `CO/N=C(\C(=O)N[C@@H]1C(=O)N2C(C(=O)[O-])=C(C[N+]3(C)CCCC3)CS[C@H]12)c1csc(N)n1`, the MIC in [1] stood at 16 µg/mL (≈ 33.3 µM); in experiment [2], 1.5 µg/mL (≈ 3.12 µM); in experiment [3], 16 µg/mL (≈ 33.3 µM).

As to `NCC[C@H](O)C(=O)N[C@@H]1C[C@H](N)[C@@H](O[C@H]2O[C@H](CN)[C@@H](O)[C@H](O)[C@H]2O)[C@H](O)[C@H]1O[C@H]1O[C@H](CO)[C@@H](O)[C@H](N)[C@H]1O` [AMIKACIN], the MIC in [1] came out at 48 µg/mL (≈ 82 µM); in experiment [4], 1.5 µg/mL (≈ 2.56 µM); in [5], 0.75 µg/mL (≈ 1.28 µM); in experiment [2], 3 µg/mL (≈ 5.12 µM); in experiment [3], 64 µg/mL (≈ 109 µM). Further, the values for the Activity in [6] and in experiment [7] were 9% and 19%, respectively.

`C[C@H]1[C@H](NC(=O)/C(=N\OC(C)(C)C(=O)O)c2csc(N)n2)C(=O)N1S(=O)(=O)O` [AZTREONAM]: the MIC in experiment [1] and in experiment [3] was 2 µg/mL (≈ 4.59 µM) each time.

Consider `CC(C)(O/N=C(\C(=O)N[C@@H]1C(=O)N2C(C(=O)[O-])=C(C[n+]3ccccc3)CS[C@H]12)c1csc(N)n1)C(=O)O` [CEFTAZIDIME], for which the MIC in experiment [1] came to 24 µg/mL (≈ 43.9 µM); in experiment [2], 1.5 µg/mL (≈ 2.74 µM); in experiment [3], 16 µg/mL (≈ 29.3 µM). The values for the Activity in experiment [6] and in experiment [7] were 11% and 46%, respectively.

The compound `O=C(O)c1cn(C2CC2)c2cc(N3CCNCC3)c(F)cc2c1=O` [CIPROFLOXACIN] returned an MIC in experiment [3] greater than 32 µg/mL.

As for `C[C@@H](O)[C@H]1C(=O)N2C(C(=O)O)=C(SCCNC=N)C[C@H]12` [IMIPENEM ANHYDROUS], the MIC was greater than 32 µg/mL in experiment [1], 2 µg/mL (≈ 6.68 µM) in experiment [2] and greater than 32 µg/mL in experiment [3]. In addition, in experiment [7], the Activity was 95%.

Consider `C[C@@H](O)[C@H]1C(=O)N2C(C(=O)O)=C(S[C@@H]3CN[C@H](C(=O)N(C)C)C3)[C@H](C)[C@H]12` [MEROPENEM], for which the MIC in experiment [8] turned out to be 8 µg/mL (≈ 20.9 µM); in [9], 8 µg/mL (≈ 20.9 µM); in experiment [1], 16 µg/mL (≈ 41.7 µM); in experiment [2], 0.38 µg/mL (≈ 0.991 µM); in [3], 16 µg/mL (≈ 41.7 µM). Further, the Activity in experiment [7] was determined as 68%.

For the compound `CC1COc2c(N3CCN(C)CC3)c(F)cc3c(=O)c(C(=O)O)cn1c23` (stereo not drawn) [OFLOXACIN], the results for the Activity in experiment [6] and in experiment [7] were 32% and 68%, respectively.

As to `CCN1CCN(C(=O)N[C@@H](C(=O)N[C@@H]2C(=O)N3[C@@H]2SC(C)(C)[C@@H]3C(=O)O)c2ccccc2)C(=O)C1=O` [PIPERACILLIN], the MIC in experiment [1] turned out to be 16 µg/mL (≈ 30.9 µM); in [2], 2 µg/mL (≈ 3.86 µM); in [3], 16 µg/mL (≈ 30.9 µM). In addition, the Activity came to 9% in experiment [6] and 28% in [7].

Turning to `CC1(C)S[C@@H]2[C@H](NC(=O)[C@H](C(=O)O)c3ccsc3)C(=O)N2[C@H]1C(=O)O` [TICARCILLIN], the MIC was greater than 256 µg/mL in [1], 12 µg/mL (≈ 31.2 µM) in experiment [2] and greater than 256 µg/mL in experiment [3]. The Activity is reported as 11% in experiment [6] and 34% in [7].

Take `NC[C@H]1O[C@H](O[C@H]2[C@H](O)[C@@H](O[C@H]3O[C@H](CO)[C@@H](O)[C@H](N)[C@H]3O)[C@H](N)C[C@@H]2N)[C@H](N)C[C@@H]1O` [TOBRAMYCIN]: the MIC in experiment [1] was 64 µg/mL (≈ 137 µM); in experiment [4] it was 6 µg/mL (≈ 12.8 µM); in [5], 0.38 µg/mL (≈ 0.813 µM); in [2], 0.75 µg/mL (≈ 1.6 µM); in experiment [3] it was greater than 256 µg/mL. Also, the figures for the Activity in experiment [6] and in experiment [7] were 9% and 44%, respectively.

As for GENTAMICIN, the MIC in [1] is 16 µg/mL; in experiment [5], 0.19 µg/mL; in experiment [2], 2 µg/mL; in [3] it was 32 µg/mL. The results for the Activity in [6] and in [7] were 26% and 59%, respectively.
